Data: ChEMBL document CHEMBL1147076, “Antitumor activity of MLN8054, an orally active small-molecule inhibitor of Aurora A kinase” (Proc Natl Acad Sci U S A, 2007)
Activity calls are given as the source filed them. The calls are words filed in the database; no cut-off is given here.

Legend:
[1] = biological target: Focal adhesion kinase 1 (Homo sapiens) (UniProt Q05397); assay: Activity of human FAK kinase at 1 uM
[2] = biological target: Vascular endothelial growth factor receptor 1 (Homo sapiens) (UniProt P17948); assay: Activity of human Flt1 kinase at 1 uM
Summary of the method: (§1)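 Single-point kinase profiling: each kinase in a 226-kinase panel tested with compound at 1 μM and ATP at 10 μM in every assay, run by an external screening service.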

[3] = biological target: Inhibitor of nuclear factor kappa-B kinase subunit alpha (Homo sapiens) (UniProt O15111); assay: Activity of human IKKalpha kinase at 1 uM; summary of the method: as §1
[4] = biological target: LIM domain kinase 1 (Homo sapiens) (UniProt P53667); assay: Activity of human LIMK1 kinase at 1 uM
[5] = biological target: Dual specificity mitogen-activated protein kinase kinase 4 (Mus musculus) (UniProt P47809); assay: Activity of mouse MKK4 kinase at 1 uM
Summary of the method: (§2)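 Single-point screen in a 226-kinase panel run by an outside service. Test compound at 1 μM with ATP at 10 μM in every assay. Other assay conditions are not given.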

[6] = biological target: Dual specificity mitogen-activated protein kinase kinase 7 (Homo sapiens) (UniProt O14733); assay: Activity of human MKK7-beta kinase at 1 uM
[7] = biological target: Serine/threonine-protein kinase MRCK alpha (Homo sapiens) (UniProt Q5VT25); assay: Activity of human MRCKalpha kinase at 1 uM
[8] = biological target: Serine/threonine-protein kinase Nek3 (Homo sapiens) (UniProt P51956); assay: Activity of human NEK3 kinase at 1 uM; summary of the method: as §2
[9] = biological target: Serine/threonine-protein kinase Nek7 (Homo sapiens) (UniProt Q8TDX7); assay: Activity of human NEK7 kinase at 1 uM; summary of the method: as §2
[10] = biological target: Serine/threonine-protein kinase PAK 2 (Homo sapiens) (UniProt Q13177); assay: Activity of human PAK2 kinase at 1 uM; summary of the method: as §2
[11] = biological target: Serine/threonine-protein kinase PAK 6 (Homo sapiens) (UniProt Q9NQU5); assay: Activity of human PAK6 kinase at 1 uM; summary of the method: as §2
[12] = biological target: Serine/threonine-protein kinase pim-2 (Homo sapiens) (UniProt Q9P1W9); assay: Activity of human Pim2 kinase at 1 uM; summary of the method: as §2
[13] = biological target: Protein kinase C beta type (Homo sapiens) (UniProt P05771); assay: Activity of human PKC-beta-2 kinase at 1 uM; summary of the method: as §2
[14] = biological target: cGMP-dependent protein kinase 1 (Homo sapiens) (UniProt Q13976); assay: Activity of human PKG1-beta kinase at 1 uM; summary of the method: as §1
[15] = biological target: Serine/threonine-protein kinase N2 (Homo sapiens) (UniProt Q16513); assay: Activity of human PRK2 kinase at 1 uM; summary of the method: as §2
[16] = biological target: cAMP-dependent protein kinase catalytic subunit PRKX (Homo sapiens) (UniProt P51817); assay: Activity of human PrKX kinase at 1 uM; summary of the method: as §2
[17] = biological target: Rho-associated protein kinase 2 (Homo sapiens) (UniProt O75116); assay: Activity of human ROCK2 kinase at 1 uM; summary of the method: as §2
[18] = biological target: Proto-oncogene tyrosine-protein kinase ROS (Homo sapiens) (UniProt P08922); assay: Activity of human Ros kinase at 1 uM; summary of the method: as §2
[19] = biological target: Ribosomal protein S6 kinase alpha-3 (Homo sapiens) (UniProt P51812); assay: Activity of human Rsk2 kinase at 1 uM; summary of the method: as §2
[20] = biological target: Mitogen-activated protein kinase 14 (Homo sapiens) (UniProt Q16539); assay: Activity of human SAPK2a kinase at 1 uM
Summary of the method: (§3)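 Single-concentration screen across a 226-kinase panel run by an outside provider; test compound at 1 μM with 10 μM ATP in every assay. Other conditions not detailed.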

[21] = biological target: Serine/threonine-protein kinase DCLK2 (Homo sapiens) (UniProt Q8N568); assay: Activity of human DCAMKL2 kinase at 1 uM; summary of the method: as §1
[22] = biological target: Ephrin type-A receptor 1 (Homo sapiens) (UniProt P21709); assay: Activity of human EphA1 kinase at 1 uM; summary of the method: as §1
[23] = biological target: Tyrosine-protein kinase ZAP-70 (Homo sapiens) (UniProt P43403); assay: Activity of human ZAP70 kinase at 1 uM; summary of the method: as §2
[24] = biological target: Tyrosine-protein kinase ABL2 (Mus musculus) (UniProt Q4JIM5); assay: Activity of mouse Arg kinase at 1 uM; summary of the method: as §3
[25] = Inhibition of CAMK2 by radioactive flashplate assay
[26] = Inhibition of PKA by radioactive flashplate assay
Mus musculus = assay: Toxicity in human HCT116 cells xenografted into athymic nude NCR nu/nu mouse assessed as decrease in neutrophil count at 30 mg/kg, BID after 21 days; format: organism-based, HCT-116; design: dose 30 mg/kg; scale not given: the % may be the effect or the level left; conditions: in vivo, 504 h
Summary of the method: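 Female athymic nude NCR nu/nu mice were given HCT-116 cells (1 × 10^6) s.c. in the right flank. Drug in 10% hydroxypropyl-β-cyclodextrin/5% sodium bicarbonate was given orally (QD or BID) for 21 days. Body weight loss was recorded at the end of treatment, and neutrophil counts were also followed for the BID regimen.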

Homo sapiens [27] = species on record: Homo sapiens; assay: Activity of human CaMK1 kinase at 1 uM
[28] = biological target: Calcium/calmodulin-dependent protein kinase type IV (Homo sapiens) (UniProt Q16566); assay: Activity of human CaMK4 kinase at 1 uM
[29] = biological target: Cyclin-dependent kinase 2/cyclin E1 (Homo sapiens) (UniProt P24864+P24941); assay: Activity of human CDK2/cyclin E kinase at 1 uM; format: protein-complex assay
[30] = biological target: Casein kinase I isoform gamma-3 (Homo sapiens) (UniProt Q9Y6M4); assay: Activity of human CK1gamma3 kinase at 1 uM; summary of the method: as §1
Homo sapiens [31] = species on record: Homo sapiens; assay: Activity of human CK2 kinase at 1 uM
PC-3 [32] = assay: Induction of apoptosis in human PC3 cells assessed as PARP cleavage at 0.25 uM after 24 hrs by Western blot method; format: functional, cell-based
PC-3 [33] = assay: Induction of apoptosis in human PC3 cells assessed as PARP cleavage at 0.25 uM after 48 hrs by Western blot method; format: functional, cell-based
DLD-1 = assay: Antiproliferative activity against human DLD1 cells after 96 hrs by BrdU cell proliferation ELISA; format: functional, cell-based; conditions: DLD-1, 96 h
Summary of the method: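 BrdU incorporation proliferation assay on cultured human tumor lines; IC50 values derived from growth inhibition.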

SK-OV-3 = assay: Antiproliferative activity against human SKOV3 cells after 96 hrs by BrdU cell proliferation ELISA; format: functional, cell-based; conditions: SK-OV-3, 96 h
[34] = biological target: Tyrosine-protein kinase Yes (Homo sapiens) (UniProt P07947); assay: Inhibition of Yes kinase at 1 uM
Summary of the method: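 Single-point screen within a 226-kinase panel, with compound at 1 μM and ATP at 10 μM in all assays.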

PC-3 [35] = assay: Cell cycle arrest in human PC3 cells by accumulation at S phase at 1 uM after 24 hrs by flow cytometry relative to control; format: functional
Summary of the method: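 DNA content profiles by flow cytometry of PC-3 prostate tumor cells exposed to drug diluted in DMSO for 24 or 48 h. Phase distribution was compared with DMSO-treated control cells.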

PC-3 [36] = assay: Cell cycle arrest in human PC3 cells by accumulation at >4N phase at 1 uM after 48 hrs by flow cytometry relative to control; format: functional
PC-3 [37] = assay: Cell cycle arrest in human PC3 cells by accumulation at >4N phase at 4 uM after 48 hrs by flow cytometry relative to control; format: functional

Serine/threonine-protein kinase N2 (Homo sapiens), sequence (Q16513 whole entry, looked up): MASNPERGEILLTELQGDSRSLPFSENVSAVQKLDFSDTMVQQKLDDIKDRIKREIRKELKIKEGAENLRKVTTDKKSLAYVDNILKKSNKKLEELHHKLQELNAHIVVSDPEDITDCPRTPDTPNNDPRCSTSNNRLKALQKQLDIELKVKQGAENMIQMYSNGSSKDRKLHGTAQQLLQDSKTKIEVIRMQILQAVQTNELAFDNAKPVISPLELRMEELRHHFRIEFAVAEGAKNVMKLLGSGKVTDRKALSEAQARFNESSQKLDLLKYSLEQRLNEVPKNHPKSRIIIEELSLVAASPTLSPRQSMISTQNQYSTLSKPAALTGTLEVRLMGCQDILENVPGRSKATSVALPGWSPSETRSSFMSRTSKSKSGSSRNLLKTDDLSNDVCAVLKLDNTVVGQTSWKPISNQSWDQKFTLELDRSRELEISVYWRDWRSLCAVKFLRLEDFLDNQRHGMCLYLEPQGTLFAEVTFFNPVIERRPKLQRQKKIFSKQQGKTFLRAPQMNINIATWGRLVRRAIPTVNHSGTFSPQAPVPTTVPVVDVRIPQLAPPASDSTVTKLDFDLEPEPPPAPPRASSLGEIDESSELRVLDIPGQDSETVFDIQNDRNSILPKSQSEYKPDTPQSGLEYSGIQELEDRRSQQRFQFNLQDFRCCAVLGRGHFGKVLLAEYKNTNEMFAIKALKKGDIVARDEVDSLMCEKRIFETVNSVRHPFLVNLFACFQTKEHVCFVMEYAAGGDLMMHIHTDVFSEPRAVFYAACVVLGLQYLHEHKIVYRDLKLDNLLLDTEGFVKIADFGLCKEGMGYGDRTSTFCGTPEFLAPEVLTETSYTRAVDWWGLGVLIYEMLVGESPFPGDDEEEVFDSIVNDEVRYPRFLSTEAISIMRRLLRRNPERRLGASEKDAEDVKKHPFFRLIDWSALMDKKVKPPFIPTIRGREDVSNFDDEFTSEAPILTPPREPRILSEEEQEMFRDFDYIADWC
Focal adhesion kinase 1 (Homo sapiens), sequence (Q05397 2-1052 limits assumed): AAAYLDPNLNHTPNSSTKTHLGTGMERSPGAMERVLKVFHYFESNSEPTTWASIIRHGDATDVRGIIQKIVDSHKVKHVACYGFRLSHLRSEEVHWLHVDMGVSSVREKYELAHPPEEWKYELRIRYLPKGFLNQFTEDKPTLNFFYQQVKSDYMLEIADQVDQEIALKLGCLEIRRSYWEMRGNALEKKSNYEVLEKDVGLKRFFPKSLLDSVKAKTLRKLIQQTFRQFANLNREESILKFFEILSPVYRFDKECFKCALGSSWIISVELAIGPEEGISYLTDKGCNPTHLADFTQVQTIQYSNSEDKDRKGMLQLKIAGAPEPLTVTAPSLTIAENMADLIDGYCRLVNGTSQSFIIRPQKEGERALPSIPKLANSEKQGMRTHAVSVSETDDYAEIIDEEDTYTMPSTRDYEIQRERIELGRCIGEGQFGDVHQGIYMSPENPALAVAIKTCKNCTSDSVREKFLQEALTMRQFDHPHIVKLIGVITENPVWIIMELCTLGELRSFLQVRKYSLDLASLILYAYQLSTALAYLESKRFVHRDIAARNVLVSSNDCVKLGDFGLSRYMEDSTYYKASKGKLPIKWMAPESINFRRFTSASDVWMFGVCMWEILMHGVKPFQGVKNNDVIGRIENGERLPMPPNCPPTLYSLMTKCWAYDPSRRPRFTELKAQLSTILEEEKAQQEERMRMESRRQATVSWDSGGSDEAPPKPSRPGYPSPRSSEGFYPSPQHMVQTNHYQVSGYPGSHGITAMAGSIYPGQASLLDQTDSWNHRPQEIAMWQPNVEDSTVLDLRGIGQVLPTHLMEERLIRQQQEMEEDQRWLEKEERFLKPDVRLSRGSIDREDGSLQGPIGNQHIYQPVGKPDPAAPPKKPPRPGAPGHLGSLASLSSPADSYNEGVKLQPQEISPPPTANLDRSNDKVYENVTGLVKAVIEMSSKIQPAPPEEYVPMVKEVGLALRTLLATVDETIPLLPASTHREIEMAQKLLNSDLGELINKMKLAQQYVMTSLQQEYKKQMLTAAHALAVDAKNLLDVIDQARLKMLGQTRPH
Serine/threonine-protein kinase PAK 2 (Homo sapiens), sequence (Q13177 whole entry): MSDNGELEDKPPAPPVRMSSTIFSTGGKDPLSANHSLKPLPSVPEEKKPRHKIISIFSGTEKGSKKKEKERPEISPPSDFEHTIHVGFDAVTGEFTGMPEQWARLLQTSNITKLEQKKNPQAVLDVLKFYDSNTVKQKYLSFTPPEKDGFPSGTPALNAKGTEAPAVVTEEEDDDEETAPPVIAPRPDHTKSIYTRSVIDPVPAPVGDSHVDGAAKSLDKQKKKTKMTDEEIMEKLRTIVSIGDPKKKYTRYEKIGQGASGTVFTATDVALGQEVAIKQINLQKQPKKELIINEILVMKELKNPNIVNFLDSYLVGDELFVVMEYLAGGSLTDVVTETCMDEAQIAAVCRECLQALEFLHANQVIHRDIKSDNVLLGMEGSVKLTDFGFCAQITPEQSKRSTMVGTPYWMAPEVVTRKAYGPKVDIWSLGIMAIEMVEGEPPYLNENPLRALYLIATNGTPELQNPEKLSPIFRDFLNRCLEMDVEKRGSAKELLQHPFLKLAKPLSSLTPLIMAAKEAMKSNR
Serine/threonine-protein kinase PAK 6 (Homo sapiens), sequence (Q9NQU5 whole entry, looked up): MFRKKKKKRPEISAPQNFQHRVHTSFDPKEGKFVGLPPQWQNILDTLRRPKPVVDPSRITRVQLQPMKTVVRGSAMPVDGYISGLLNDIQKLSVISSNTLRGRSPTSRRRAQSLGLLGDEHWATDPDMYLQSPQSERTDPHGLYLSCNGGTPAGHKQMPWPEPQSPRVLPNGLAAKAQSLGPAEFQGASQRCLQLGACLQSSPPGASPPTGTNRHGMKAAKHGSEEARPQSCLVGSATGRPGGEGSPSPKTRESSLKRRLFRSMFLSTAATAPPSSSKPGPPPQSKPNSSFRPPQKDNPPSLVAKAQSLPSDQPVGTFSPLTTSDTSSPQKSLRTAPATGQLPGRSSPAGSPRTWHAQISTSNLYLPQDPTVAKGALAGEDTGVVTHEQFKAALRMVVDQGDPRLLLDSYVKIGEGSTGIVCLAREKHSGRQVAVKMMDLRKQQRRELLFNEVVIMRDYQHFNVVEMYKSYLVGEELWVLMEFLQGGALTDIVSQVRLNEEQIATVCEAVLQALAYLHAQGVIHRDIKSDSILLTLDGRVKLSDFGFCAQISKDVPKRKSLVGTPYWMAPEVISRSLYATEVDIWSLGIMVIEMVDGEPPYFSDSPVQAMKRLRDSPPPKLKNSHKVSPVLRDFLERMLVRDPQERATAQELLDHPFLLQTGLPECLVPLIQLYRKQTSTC
Mitogen-activated protein kinase 14 (Homo sapiens), sequence (Q16539 whole entry): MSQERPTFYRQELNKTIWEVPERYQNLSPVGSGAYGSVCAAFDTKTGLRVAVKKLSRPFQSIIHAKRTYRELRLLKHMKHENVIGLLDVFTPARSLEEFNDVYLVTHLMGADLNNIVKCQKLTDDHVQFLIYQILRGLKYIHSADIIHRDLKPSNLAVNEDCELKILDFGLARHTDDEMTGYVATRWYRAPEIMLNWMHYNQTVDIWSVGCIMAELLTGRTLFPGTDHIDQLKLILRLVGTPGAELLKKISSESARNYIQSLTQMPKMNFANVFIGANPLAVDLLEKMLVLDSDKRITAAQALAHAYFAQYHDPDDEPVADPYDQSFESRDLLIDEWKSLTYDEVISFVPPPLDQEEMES
Serine/threonine-protein kinase DCLK2 (Homo sapiens), sequence (Q8N568 whole entry): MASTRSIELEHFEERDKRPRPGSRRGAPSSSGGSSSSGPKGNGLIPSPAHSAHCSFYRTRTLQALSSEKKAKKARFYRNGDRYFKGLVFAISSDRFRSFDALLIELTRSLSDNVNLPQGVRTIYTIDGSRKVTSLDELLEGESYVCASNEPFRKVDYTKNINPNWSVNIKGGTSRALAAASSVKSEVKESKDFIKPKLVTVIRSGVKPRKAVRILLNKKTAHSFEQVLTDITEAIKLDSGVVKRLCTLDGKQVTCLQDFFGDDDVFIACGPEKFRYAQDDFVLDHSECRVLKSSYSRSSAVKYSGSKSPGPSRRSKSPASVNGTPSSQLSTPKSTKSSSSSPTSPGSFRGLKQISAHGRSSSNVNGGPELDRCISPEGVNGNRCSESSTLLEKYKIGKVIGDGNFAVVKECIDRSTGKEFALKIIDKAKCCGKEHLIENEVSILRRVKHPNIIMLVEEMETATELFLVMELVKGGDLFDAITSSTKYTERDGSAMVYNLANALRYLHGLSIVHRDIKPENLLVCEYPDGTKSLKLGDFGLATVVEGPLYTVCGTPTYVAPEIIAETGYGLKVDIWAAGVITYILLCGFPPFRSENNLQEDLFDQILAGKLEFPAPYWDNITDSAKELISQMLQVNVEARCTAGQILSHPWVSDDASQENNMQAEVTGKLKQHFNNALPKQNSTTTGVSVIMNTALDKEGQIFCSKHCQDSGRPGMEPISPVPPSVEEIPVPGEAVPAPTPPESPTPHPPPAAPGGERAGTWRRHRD
Serine/threonine-protein kinase pim-2 (Homo sapiens), sequence (Q9P1W9 whole entry, looked up): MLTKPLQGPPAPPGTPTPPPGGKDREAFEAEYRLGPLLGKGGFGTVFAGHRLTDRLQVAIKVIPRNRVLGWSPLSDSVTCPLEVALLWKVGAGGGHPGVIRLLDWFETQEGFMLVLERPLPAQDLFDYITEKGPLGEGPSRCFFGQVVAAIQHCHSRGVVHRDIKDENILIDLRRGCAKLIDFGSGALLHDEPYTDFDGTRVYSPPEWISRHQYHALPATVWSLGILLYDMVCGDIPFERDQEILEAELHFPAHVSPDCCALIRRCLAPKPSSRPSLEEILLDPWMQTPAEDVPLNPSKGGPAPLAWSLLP
Serine/threonine-protein kinase Nek7 (Homo sapiens), sequence (Q8TDX7 whole entry, looked up): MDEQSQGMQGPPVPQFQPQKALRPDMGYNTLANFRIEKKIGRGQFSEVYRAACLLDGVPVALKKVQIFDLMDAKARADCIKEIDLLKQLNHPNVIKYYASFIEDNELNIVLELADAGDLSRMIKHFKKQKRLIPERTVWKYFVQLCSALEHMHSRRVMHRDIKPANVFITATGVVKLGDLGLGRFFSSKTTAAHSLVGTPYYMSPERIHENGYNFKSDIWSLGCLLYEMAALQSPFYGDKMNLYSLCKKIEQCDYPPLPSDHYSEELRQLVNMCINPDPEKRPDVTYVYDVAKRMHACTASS

Activity [1]: 110%
Activity [2]: 65%
Activity [3]: 114%
Activity [4]: 110%
Activity [5]: 120%
Activity [6]: 95%
Activity [7]: 101%
Activity [8]: 95%
Activity [9]: 99%
Activity [10]: 100%
Activity [11]: 108%
Activity [12]: 101%
Activity [13]: 100%
Activity [14]: 109%
Activity [15]: 90%
Activity [16]: 99%
Activity [17]: 100%
Activity [18]: 88%
Activity [19]: 76%
Activity [20]: 105%
Activity [21]: 103%
Activity [22]: 29%
Activity [23]: 96%
Activity [24]: 63%
IC50 [25]: > 100000 nM
IC50 [26]: 19000 nM
Activity (Homo sapiens [27]): 98%
Activity [28]: 104%
Activity [29]: 97%
Activity [30]: 113%
Activity (Homo sapiens [31]): 108%
IC50 (DLD-1): 1430 nM
IC50 (SK-OV-3): 530 nM
inhibition [34]: 80%
Compound: O=C(O)c1ccc(Nc2ncc3c(n2)-c2ccc(Cl)cc2C(c2c(F)cccc2F)=NC3)cc1 [MLN-8054]
Activity (Mus musculus): 73%
Activity (PC-3 [32]): Active
Activity (PC-3 [33]): Active
Activity (PC-3 [35]): 14.9%
Activity (PC-3 [36]): 7%
Activity (PC-3 [37]): 21.4%
